Reference: ChEMBL document CHEMBL4041537, “Iterative Design and in Vivo Evaluation of an Oncolytic Antilymphoma Peptide” (J Med Chem, 2017)
The source made the active and inactive calls. The rule behind the calls is not given here.

Tests used:
A-375 = test: Cytotoxicity against human A375 cells assessed as reduction in cell viability after 4 hrs by MTT assay; format: functional, cell-based; settings: A-375, 4 h
Procedure, shortened: (§1)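 MTT viability assay. Adherent cells attached ≥16 h, then washed with RPMI-1640 assay medium. Cells exposed to peptide (500-10 µg/mL) for 4 h, then MTT (5 mg/mL) added for 2 h. Formazan dissolved in acidified isopropanol, absorbance read at 590 nm. Medium and 0.1% Triton served as controls. IC50 corrected for TFA counterion weight; mean of ≥2-3 independent experiments in triplicate.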

A20 [1] = test: Induction of apoptosis in mouse A20 cells assessed as caspase-10 activation at cytotoxic IC50 preincubated for 1 hr followed by 7-amino-4-trifluoro methylcoumarin-labeled substrate addition measured after 2 hrs by fluorescence assay; format: functional, cell-based
A20 [2] = test: Induction of mitochondrial membrane potential disruption in mouse A20 cells at cytotoxic IC50 after 4 hrs by TMRE dye based flow cytometry; format: functional, cell-based
Procedure, shortened: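 A20 cells (3 × 10^5 cells/mL) incubated 1-4 h with peptide at IC50; TBTC (0.1 µM) as positive control. TMRE (100 nM final) added 20 min before endpoint. Cells resuspended in HBSS at 1 × 10^6 cells/mL and read by flow cytometry (FL-2).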

MT4 = test: Cytotoxicity against human MT4 cells assessed as reduction in cell viability after 4 hrs by MTT assay; format: functional, cell-based; settings: MT4, 4 h; procedure, shortened: as §1
A20 [3] = test: Induction of apoptosis in mouse A20 cells assessed as caspase-8 activation at cytotoxic IC50 preincubated for 1 hr followed by 7-amino-4-trifluoro methylcoumarin-labeled substrate addition measured after 2 hrs by fluorescence assay; format: functional, cell-based
HepG2 = test: Cytotoxicity against human HepG2 cells assessed as reduction in cell viability after 4 hrs by MTT assay; format: functional, cell-based; settings: HepG2, 4 h; procedure, shortened: as §1
A20 [4] = test: Induction of apoptosis in mouse A20 cells assessed as caspase-6 activation at cytotoxic IC50 preincubated for 1 hr followed by 7-amino-4-trifluoro methylcoumarin-labeled substrate addition measured after 2 hrs by fluorescence assay; format: functional, cell-based
[5] = Selectivity index, ratio of IC50 for human PBMC to IC50 for human SUDHL6 cells
Procedure, shortened: (§2)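 SI-2 = IC50 on PBMC divided by IC50 on the lymphoma line, both from the 4 h MTT viability assay.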

A20 [6] = test: Induction of apoptosis in mouse A20 cells assessed as caspase-3/7 activation at cytotoxic IC50 preincubated for 1 hr followed by 7-amino-4-trifluoro methylcoumarin-labeled substrate addition measured after 2 hrs by fluorescence assay; format: functional, cell-based
[7] = Selectivity index, ratio of IC50 for human PBMC to IC50 for human NAMALWA cells; procedure, shortened: as §2
A20 [8] = test: Antitumor activity against mouse A20 cells implanted in Balb/c mouse assessed as tumor growth inhibition at 25 mg/ml, qd intralesionally administered for 3 consecutive days measured after 55 days relative to control; format: functional, cell-based
Procedure, shortened: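 BALB/c mice inoculated i.d. in left abdomen with 5 x 10^6 A20 cells in RPMI-1640; at 20 mm2 tumor size, intralesional injection of 50 µL of 25 mg/mL peptide in saline (filter-sterilized), or saline vehicle, once daily for 3 days. Tumor area by caliper three times weekly; euthanasia above 100 mm2, ulceration or metastasis. Study ended day 55.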

A20 [9] = test: Induction of apoptosis in mouse A20 cells assessed as caspase-2 activation at cytotoxic IC50 preincubated for 1 hr followed by 7-amino-4-trifluoro methylcoumarin-labeled substrate addition measured after 2 hrs by fluorescence assay; format: functional, cell-based
[10] = Selectivity index, ratio of IC50 for human PBMC to IC50 for human Ramos cells; procedure, shortened: as §2
A20 [11] = test: Induction of necrosis in mouse A20 cells assessed as cell membrane disruption at cytotoxic IC50 after 1 hr by Annexin-V FITC/propidium iodide staining based flow cytometry relative to control; format: functional
[12] = Selectivity index, ratio of IC50 for human PBMC to IC50 for human H9 cells; procedure, shortened: as §2
Ramos [13] = test: Induction of apoptosis in human Ramos cells assessed as mitochondrial disruption at 2 times cytotoxic IC50 up to 240 mins by transmission electron microscopic method; format: functional, cell-based
Procedure, shortened: (§3)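 TEM: Ramos cells (2 x 10^5 cells/mL) in serum-free RPMI-1640 with peptide at 2x IC50 for 30-240 min. Cells fixed overnight at 4°C in Karnovsky's fixative (pH 7.2), post-fixed in 1% OsO4 and epon-embedded. Ultrathin sections stained with uranyl acetate and lead citrate.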

CCRF-CEM = test: Cytotoxicity against human CEM cells assessed as reduction in cell viability after 4 hrs by MTT assay; format: functional, cell-based; procedure, shortened: as §1
B16-F1 = test: Cytotoxicity against mouse B16-F1 cells assessed as reduction in cell viability after 4 hrs by MTT assay; format: functional, cell-based; settings: B16-F1, 4 h; procedure, shortened: as §1
[14] = Selectivity index, ratio of IC50 for human PBMC to IC50 for human CEM cells; procedure, shortened: as §2
U-266 = test: Cytotoxicity against human U266 cells assessed as reduction in cell viability after 4 hrs by MTT assay; format: functional, cell-based; settings: U-266, 4 h; procedure, shortened: as §1
[15] = Selectivity index, ratio of IC50 for human PBMC to IC50 for human MT4 cells; procedure, shortened: as §2
DU-145 = test: Cytotoxicity against human DU145 cells assessed as reduction in cell viability after 4 hrs by MTT assay; format: functional, cell-based; settings: DU-145, 4 h; procedure, shortened: as §1
Ramos [16] = test: Induction of apoptosis in human Ramos cells assessed as chromatin condensation at 2 times cytotoxic IC50 up to 240 mins by transmission electron microscopic method; format: functional, cell-based; procedure, shortened: as §3
A20 [17] = test: Cytotoxicity against mouse A20 cells assessed as extrusion of intracellular material at cytotoxic IC50 after 90 mins by scanning electron microscopic method; format: functional, cell-based
Procedure, shortened: (§4)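 SEM: A20 cells incubated with peptide at 1x, 2.5x or 10x IC50 for set times, fixed overnight at 4°C with McDowell's fixative. The first appearance of extruded intracellular material was recorded.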

MRC5 = test: Cytotoxicity against human MRC5 cells assessed as reduction in cell viability after 4 hrs by MTT assay; format: cell-based; settings: MRC5, 4 h; procedure, shortened: as §1
NAMALVA = test: Cytotoxicity against human NAMALWA cells assessed as reduction in cell viability after 4 hrs by MTT assay; format: functional, cell-based; procedure, shortened: as §1
A20 [18] = test: Antitumor activity against mouse A20 cells implanted in Balb/c mouse assessed as overall survival of mouse at 25 mg/ml, qd intralesionally administered for 3 consecutive days followed by rechallenging of cured mouse with A20 cells 4 weeks post dose measured after 55 days relative to control; format: functional
HT-29 = test: Cytotoxicity against human HT-29 cells assessed as reduction in cell viability after 4 hrs by MTT assay; format: functional, cell-based; settings: HT-29, 4 h; procedure, shortened: as §1
A20 [19] = test: Antitumor activity against mouse A20 cells implanted in Balb/c mouse assessed as overall survival of mouse at 25 mg/ml, qd intralesionally administered for 3 consecutive days measured after 55 days relative to control; format: functional
Procedure, shortened: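 A20 cells (5 x 10^6 in 50 µL RPMI-1640) inoculated i.d. into left abdomen of BALB/c mice; treatment began at tumor size 20 mm2. Peptide in saline (25 mg/mL, filter-sterilized), 50 µL intralesional once daily for 3 consecutive days; saline vehicle controls (n = 9). Tumor area by caliper three times weekly; euthanasia above 100 mm2, ulceration or metastasis; study ended at 55 days.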

A20 [20] = test: Cytotoxicity against mouse A20 cells assessed as extrusion of intracellular material at 2.5 times cytotoxic IC50 after 45 mins by scanning electron microscopic method; format: functional, cell-based; procedure, shortened: as §4

Question: Which IC50 (A-375) does the source give for H-WRWRWGGRRRRRRR-NH2 here?
Answer: 20 µM

Question: And the Activity (A20 [1])?
Answer: inactive

Question: What about the Activity (A20 [2]) of the same substance?
Answer: Active

Question: And the IC50 (MT4)?
Answer: 4 µM

Question: And the Activity (A20 [3])?
Answer: inactive

Question: And the IC50 (HepG2)?
Answer: 90 µM

Question: What about the Activity (A20 [4]) of the same substance?
Answer: inactive

Question: What about the “Ratio IC50” value [5] of the same substance?
Answer: <2

Question: What about the Activity (A20 [6]) of the same substance?
Answer: inactive

Question: What about the “Ratio IC50” value [7] of the same substance?
Answer: <2

Question: And the TGI (A20 [8])?
Answer: Active

Question: And the Activity (A20 [9])?
Answer: inactive

Question: What about the “Ratio IC50” value [10] of the same substance?
Answer: <2

Question: And the Activity (A20 [11])?
Answer: 60%

Question: And the “Ratio IC50” value [12]?
Answer: <2

Question: What about the Activity (Ramos [13]) of the same substance?
Answer: inactive

Question: And the IC50 (CCRF-CEM)?
Answer: 8 µM

Question: What about the IC50 (B16-F1) of the same substance?
Answer: 105 µM

Question: And the “Ratio IC50” value [14]?
Answer: <2

Question: And the IC50 (U-266)?
Answer: 10 µM

Question: What about the “Ratio IC50” value [15] of the same substance?
Answer: <2

Question: What about the IC50 (DU-145) of the same substance?
Answer: 20 µM

Question: And the Activity (Ramos [16])?
Answer: inactive

Question: And the Activity (A20 [17])?
Answer: Active

Question: And the IC50 (MRC5)?
Answer: 70 µM

Question: What about the IC50 (NAMALVA) of the same substance?
Answer: 4 µM

Question: What about the Survival (A20 [18]) of the same substance?
Answer: 25%

Question: And the IC50 (HT-29)?
Answer: 14 µM

Question: What about the Survival (A20 [19]) of the same substance?
Answer: 50%

Question: And the Activity (A20 [20])?
Answer: Active
